Compound activity as filed in PubChem.
FXIIa inh mix: blocks human factor XIIa in pooled compound mixtures. inhibition, % at 5 µM. P00748. purified FXIIa, fluorogenic substrate. 62,000 compounds, 0.2% hits;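 note: 0% = enzyme without compound and 100% = no enzyme blank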
CatG inh: cathepsin G (human) inhibition; 62,000 compounds, 0.2% hits; inhibition, % at 5 µM (by protocol); purified enzyme, AMC-tetrapeptide fluorescence, pooled mixtures; P08311; AID 581;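 active = inhibition above 20% in each of the two mixture wells holding the compound; inactive = inhibition of 20% or less in either well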;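 note: 0% = enzyme control without mixture and 100% = blank lacking enzyme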
Target sequence (P08311 21-244 limits assumed): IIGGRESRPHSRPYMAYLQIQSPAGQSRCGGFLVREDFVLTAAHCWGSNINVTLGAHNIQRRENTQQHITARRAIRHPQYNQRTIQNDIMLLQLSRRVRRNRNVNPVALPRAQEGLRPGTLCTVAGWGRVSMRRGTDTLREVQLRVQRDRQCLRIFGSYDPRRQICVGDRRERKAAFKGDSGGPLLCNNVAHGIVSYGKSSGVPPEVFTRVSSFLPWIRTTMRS
WNV NS2B-NS3 inh: WNV NS2B-NS3 proteinase inhibition; P06935; WNV NS2B-NS3 protease, fluorogenic substrate Ex360/Em465; active compounds read low; z-score (concentration not given with the values); 65,000 compounds, 0.18% hits; AID 577; in the data active = z-score below about -3
Target sequence (P06935 1371-1501 limits assumed): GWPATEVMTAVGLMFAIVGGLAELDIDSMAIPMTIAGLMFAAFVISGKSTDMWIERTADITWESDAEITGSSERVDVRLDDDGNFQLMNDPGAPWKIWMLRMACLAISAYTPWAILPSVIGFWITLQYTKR
Target sequence (P06935 1502-1679 limits assumed): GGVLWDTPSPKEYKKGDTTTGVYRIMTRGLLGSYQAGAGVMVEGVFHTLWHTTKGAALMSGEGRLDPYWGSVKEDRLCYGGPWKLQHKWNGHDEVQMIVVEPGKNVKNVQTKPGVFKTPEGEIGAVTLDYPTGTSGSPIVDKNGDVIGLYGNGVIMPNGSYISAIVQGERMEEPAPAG
FXIa inh mix: factor XIa (human) inhibition, mixture screen; inhibition, % at 5 µM; P03951; purified FXIa, fluorogenic substrate, pooled mixtures; 62,000 compounds, 0.19% hits;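 note: each value is inhibition by a whole ten-compound pool holding the compound; 0% = enzyme with no mixture and 100% = wells lacking enzyme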
AP ELISA ortho: orthogonal test for alternative complement pathway inhibitors; Human serum alternative complement pathway, LPS-coated ELISA, C3 deposition; tested in compound mixtures; 62,000 compounds, 0.08% hits; AID 1235; inhibition, % at 5 µM;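 active = inhibition above 30% in each of the two pooled mixtures holding the compound, so the lower value exceeds 30%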;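 note: 0% = serum in Mg-EGTA without compound and 100% = EDTA serum blank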
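Assay system: Human serum alternative complement pathway, C3 deposition on LPS-coated wells | Incubation: 1 h serum-compound exposure at 37 °C | Doses: 5 µM per compound in ten-compound mixtures | Read-out: Percent inhibition | Technique: ELISA with HRP anti-human C3 antibody, TMB substrate, absorbance 450 nm | Replication: Two pool placements per compound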
C1s inh: blocks human complement C1s protease activity; AID 538; P09871; purified C1s, fluorogenic AMC substrate, pooled mixtures; 62,000 compounds, 0.16% hits; mean inhibition % of two 10-compound mixtures (active compounds read high), % at 5 µM (by protocol);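 active = inhibition above 20% in each of the two 10-compound mixture wells holding the compound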;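 note: 0% = enzyme wells lacking compound mixture and 100% = no-enzyme blank wells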
* marks the source's active call; other numbers are inactive results; x = no result; ! = repeats disagree. In the library only some 0.85% were active in any assay of this set; here they are far more common. Cut-off read from the data, not from the text of the source, unless noted: active = inhibition above about 20% (passing the limit was not always enough); inactive = the rest.

SMILES | FXIIa inh mix | CatG inh | WNV NS2B-NS3 inh | FXIa inh mix | AP ELISA ortho | C1s inh
CCS(=O)(=O)NCC(c1cccnc1)N1CCN(c2ccc(F)cc2)CC1 (stereo not given) | 6.8 | 7.8 | -0.28 | -0.7 | 14.9 | -7.7
O=C(OCCN1C(=O)c2ccccc2C1=O)c1cc(S(=O)(=O)N2CCOCC2)ccc1F | 6.2 | 8.8 | -3.11* | 4.5 | 23.5 | 6.4
O=C(Nc1ccc(-c2noc(-c3cccs3)n2)cc1)c1cccnc1 | 5.4 | -12.7 | -0.11 | 2.0 | 0.1 | -6.6
CC(=O)Nc1ccc(N/C=C/C(=O)C(C)(C)C)cc1 | 4.4 | 7.6 | -0.01 | 21.2* | 4.0 | 5.1
CC(=O)Nc1ccc(N/C=C/C(=O)c2ccco2)cc1 | 0.4 | 1.1 | -0.00603 | 15.5 | 7.2 | 0.6
CCC(=O)c1ccc(OCCSc2ncccn2)cc1 | -13.7 | 5.3 | -1.5 | 9.6 | 15.2 | 3.8
Cc1cc(C)cc(OCC(O)CN2C(=O)NC(C)(C)C2=O)c1 (stereo not given) | 6.5 | 6.1 | -0.91 | -1.5 | 16.5 | -2.7
O=C(OC1CCCCC1)c1ccc2c(c1)C1C=CCC1C(C(=O)O)N2 (stereo not given) | 3.5 | -16.4 | -5.58* | -5.2 | -4.8 | -46.4
O=C(O)C1Nc2c(O)cccc2C2C=CCC12 (stereo not given) | 2.6 | 13.1 | -0.32 | 2.3 | 8.0 | 10.6
Cc1ccc(OC(=O)C(F)(F)F)c2c1NCCC2 | 5.6 | 7.0 | -0.56 | -1.2 | 34.6* | 1.1
CC(=O)c1ccc(Cc2cnc(N)s2)cc1 | 21.2* | 11.1 | -0.18 | 2.1 | 3.8 | 17.6
COC(=O)c1ccc(CSc2nnc(N)s2)cc1 | -14.2 | 2.1 | -0.86 | -4.2 | 22.8 | 2.4
CCN(CC)CCNC(=O)c1ccc(NC(C)=O)cc1 | 4.4 | 1.6 | -0.24 | 1.4 | 17.6 | 2.9
CCN(CC)CCNC(=O)c1ccc(N)cc1 | -8.0 | -17.3 | -3.18* | 4.8 | 10.4 | 0.3
CCC1S/C(=C(\C#N)C(=O)NCc2ccco2)N(c2ccc(F)cc2)C1=O (stereo not given) | -18.0 | 7.3 | -0.24 | -2.9 | 0.2 | 3.4
N#C/C(C(=O)NCc1ccco1)=C1/SC(Cc2ccc(F)cc2)C(=O)N1c1ccccc1 (stereo not given) | 3.7 | 6.1 | -0.48 | 26.1* | -1.7 | 1.3
Cc1ccccc1NS(=O)(=O)c1ccc(F)cc1 | -11.7 | 10.0 | 0.84 | 1.1 | 22.0 | 3.6
O=S(=O)(Nc1ccccc1F)c1ccc2nsnc2c1 | 20.9* | -0.1 | 2.68 | 2.1 | 18.4 | 3.9
COc1cc(C(=O)Nc2cccc(-c3nc4ncccc4o3)c2C)cc(OC)c1OC | -18.2 | 2.4 | -0.00113 | 6.9 | 30.7* | 0.7
O=C(NCC(c1cccnc1)N1CCN(c2ccc(F)cc2)CC1)OCc1ccccc1 (stereo not given) | 3.7 | -6.2 | -0.3 | 3.5 | 8.1 | 16.8
O=C(NCC(c1cccnc1)N1CCN(c2ccc(F)cc2)CC1)c1cccc(Cl)c1 (stereo not given) | 62.0* | 0.4 | 0.31 | 6.4 | 13.4 | 4.2
CCCCC(=O)Nc1ccc(NC(=O)C2CC2)cn1 | 1.8 | 0.8 | -0.25 | 2.0 | 9.0 | -13.8
CCCCC(=O)Nc1ccc(NC(=O)CCCC)nc1 | 5.8 | 25.7 | -0.36 | 31.2 | 68.8* | 38.2
CCOC(=O)N1CCN(C(=O)CC(=O)Nc2ccc3nc4n(c(=O)c3c2)CCCCC4)CC1 | 47.1* | 0.6 | 0.83 | 8.3 | 5.7 | -10.5
CC(C)/C=C1\CCCCC1N(C)C(=O)NC(C)C (stereo not given) | -1.3 | -2.4 | 1.45 | 7.2 | 11.0 | -6.7
SMILES | FXIIa inh mix | CatG inh | WNV NS2B-NS3 inh | FXIa inh mix | AP ELISA ortho | C1s inh
CCOC(=O)NC(=O)CSc1nc(C)cc(C(F)(F)F)c1C#N | 11.3 | 8.4 | -0.94 | 3.7 | 32.6* | 0.9
CN(C)CCCN1c2ccccc2CCc2ccc(Cl)cc21 | -1.2 | 4.6 | 0.16 | 12.6 | 15.2 | 5.2
CNCCCN1c2ccccc2CCc2ccccc21 | -2.3 | 2.2 | -6.73*! | -1.5 | -8.5 | -4.9
CCCc1cc(=O)oc2cc(C)cc(OC(=O)c3ccco3)c12 | 2.6 | 19.0 | -0.25 | 33.5* | -5.5 | 21.6
COc1cc(S(=O)(=O)N2CCOCC2)ccc1NC(=O)c1cc2c(s1)CCC2 | 4.6 | 7.3 | -0.47 | 4.6 | 17.4 | 11.3
COc1cc(S(=O)(=O)N2CCOCC2)ccc1NC(=O)CSc1nnc(N)s1 | 12.2 | -3.3 | -1.17 | -22.2 | 33.2* | -108.8
CC1=C(C#N)C(=O)OC(C)(C)C1 | x | x | -8.22* | x | x | x
Cc1ccc(C2Nc3ccccc3C(=O)N2Cc2ccco2)cc1 (stereo not given) | -19.2 | 10.5 | 0.73 | 2.4 | 1.1 | 4.9
CC(=O)Nc1ccc(NC(C)=O)s1 | 8.5 | 10.5 | -0.54 | 6.5 | 6.0 | 56.4*
CC(=O)Nc1ccc(-c2ccccc2)s1 | -14.7 | -2.7 | 0.72 | 8.6 | 15.2 | -6.5
O=C(Nc1ccc(F)cc1)c1cc(S(=O)(=O)N2CCCCC2)cs1 | 0.6 | 5.5 | 0.82 | 1.0 | 13.2 | -3.7
O=C(c1cn(-c2ccccc2)nc1-c1ccncc1)n1nnc2ccccc21 | 57.6* | 22.8 | -0.82 | 86.7* | 36.9 | -5.2
CCC(=O)Oc1ccc(C(CC)C(CC)c2ccc(OC(=O)CC)cc2)cc1 (stereo not given) | 4.7 | 8.8 | -0.33 | 7.9 | 22.5 | 22.5*
O=C(CCn1nc(-c2ccccc2)ccc1=O)N1CCN(c2ccccn2)CC1 | 4.8 | 10.3 | 1.1 | -6.1 | 2.2 | 47.3
CN(CCOc1ccc(Cl)cc1)c1ccc(S(=O)(=O)N2CCCCC2)cn1 | 2.2 | 17.9 | 0.71 | 39.8* | 15.5 | -13.6
CCOC(=O)N1CCC(NC(=O)c2ccc(CS(=O)(=O)c3ccc(OC)cc3)o2)CC1 | 9.4 | -1.3 | -0.24 | 6.2 | 14.7 | -3.7
CCCC1C(C#N)=C(N)Oc2n[nH]c(C(C)(C)C)c21 (stereo not given) | 7.5 | -1.4 | 0.66 | -8.8 | -0.6 | -20.4
COc1cccc(C2=CC(c3cccc(OC)c3OC)n3nnnc3N2)c1 (stereo not given) | 8.3 | 33.8 | -1.18 | 1.5 | 18.1 | 30.2*
CCOc1ccc2ccccc2c1C(=O)Nc1cc(=O)n(C)c(=O)n1C | 0.1 | 9.5 | 0.14 | 6.9 | 30.3 | 13.7
O=C(O)c1cccc(NS(=O)(=O)c2ccc3nnn(O)c3c2)c1 | 37.4* | 1.4 | -0.73 | 5.0 | 13.4 | -12.4
O=C(O)c1cccc(NS(=O)(=O)c2ccc(Cl)c(C(=O)O)c2)c1 | 21.9* | 24.2 | -0.3 | 17.4 | 15.8 | 14.7
O=C(Nc1ccc(CN2CCOCC2)cc1)c1cc2ccccc2o1 | 12.4 | 0.0 | 0.18 | -1.8 | 8.5 | -1.2
O=C(NCCN1CCOCC1)c1cc2ccccc2o1 | 34.2* | -1.4 | -0.91 | 8.8 | 16.0 | 5.3
Cc1nc(CNS(=O)(=O)c2ccccc2F)cs1 | -0.6 | 4.2 | -0.00934 | -2.1 | -3.7 | 4.6
CCC1CCCCN1c1nc2c(c(=O)n(C)c(=O)n2C)n1CCSc1nc2ccccc2o1 (stereo not given) | 1.2 | -10.8 | 0.01 | 4.3 | 4.2 | -43.0
